Data as given in ChEMBL document CHEMBL1138050, “Furan-2-ylmethylene thiazolidinediones as novel, potent, and selective inhibitors of phosphoinositide 3-kinase gamma” (J Med Chem, 2006).

Columns and labels:
[1] = target: Insulin receptor (Homo sapiens) (UniProt P06213); experiment: Residual activity at human IR at 10 uM in presence of 10 uM ATP relative to control
In short: (§1)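 Panel of Ser/Thr and Tyr protein kinases, each tested with 10 µM compound in the presence of 10 µM ATP; activity expressed relative to control.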

[2] = target: Mitogen-activated protein kinase 10 (Homo sapiens) (UniProt P53779); experiment: Residual activity at human JNK3 at 10 uM in presence of 10 uM ATP relative to control
In short: (§2)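 Single-concentration counter-screen across a panel of 80 Ser/Thr and Tyr protein kinases. Compound was tested at 10 µM with ATP at 10 µM. Activity remaining in each kinase is expressed relative to control.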

Mus musculus = experiment: Reduction of neutrophil recruitment in mouse at 10 mg/kg, po; type: functional; parameters: scale not given: the % may be the effect or the level left
In short: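 Thioglycollate-induced peritonitis in mice. Compound given orally at 10 mg/kg; peritoneal neutrophil recruitment measured 4 h after thioglycollate injection, reported as percent reduction.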

[3] = target: Rho-associated protein kinase 2 (Homo sapiens) (UniProt O75116); experiment: Residual activity at human ROCK2 at 10 uM in presence of 10 uM ATP relative to control; in short: as §2
[4] = target: Ribosomal protein S6 kinase alpha-1 (Homo sapiens) (UniProt Q15418); experiment: Residual activity at human Rsk1 at 10 uM in presence of 10 uM ATP relative to control; in short: as §2
[5] = target: Protein kinase C delta type (Homo sapiens) (UniProt Q05655); experiment: Residual activity at human PKCdelta at 10 uM in presence of 10 uM ATP relative to control; in short: as §2
[6] = target: Tyrosine-protein kinase Blk (Mus musculus) (UniProt P16277); experiment: Residual activity at mouse Blk at 10 uM in presence of 10 uM ATP relative to control; in short: as §2
[7] = target: Protein kinase C alpha type (Homo sapiens) (UniProt P17252); experiment: Residual activity at human PKCalpha at 10 uM in presence of 10 uM ATP relative to control; in short: as §2
[8] = target: Serine/threonine-protein kinase N2 (Homo sapiens) (UniProt Q16513); experiment: Residual activity at human PRK2 at 10 uM in presence of 10 uM ATP relative to control; in short: as §2
[9] = target: Fibroblast growth factor receptor 3 (Homo sapiens) (UniProt P22607); experiment: Residual activity at human FGFR3 at 10 uM in presence of 10 uM ATP relative to control; in short: as §1
[10] = target: Glycogen synthase kinase-3 beta (Homo sapiens) (UniProt P49841); experiment: Residual activity at human GSK3-beta at 10 uM in presence of 10 uM ATP relative to control; in short: as §1
[11] = Dissociation constant, pKa of the compound; type: physicochemical
In short: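 UV-metric titration under argon at 25 ± 0.5 °C. 10 mM DMSO stock diluted into 0.15 M KCl containing 60, 50, 40 or 30 wt% MeOH, with 0.25 mM KH2PO4. Brought to pH 11.0 with 0.5 M KOH, then titrated with 0.5 M HCl to pH 4, at most 0.15 pH unit per step. UV 200-500 nm recorded after each addition; Yasuda-Shedlovsky extrapolation to zero cosolvent.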

[12] = target: Serine/threonine-protein kinase D1 (Homo sapiens) (UniProt Q15139); experiment: Residual activity at human PKCmu at 10 uM in presence of 10 uM ATP relative to control; in short: as §2
[13] = target: Dual specificity mitogen-activated protein kinase kinase 1 (Homo sapiens) (UniProt Q02750); experiment: Residual activity at human MEK1 at 10 uM in presence of 10 uM ATP relative to control; in short: as §2
[14] = target: Dual specificity mitogen-activated protein kinase kinase 7 (Homo sapiens) (UniProt O14733); experiment: Residual activity at human MKK7-beta at 10 uM in presence of 10 uM ATP relative to control; in short: as §2
[15] = target: RAC-beta serine/threonine-protein kinase (Homo sapiens) (UniProt P31751); experiment: Residual activity at human PKBbeta at 10 uM in presence of 10 uM ATP relative to control; in short: as §2
[16] = target: Mitogen-activated protein kinase 1 (Homo sapiens) (UniProt P28482); experiment: Residual activity at human MAPK1 at 10 uM in presence of 10 uM ATP relative to control; in short: as §2
[17] = target: Ribosomal protein S6 kinase alpha-3 (Homo sapiens) (UniProt P51812); experiment: Residual activity at human Rsk3 at 10 uM in presence of 10 uM ATP relative to control; in short: as §2
[18] = target: Serine/threonine-protein kinase Chk1 (Homo sapiens) (UniProt O14757); experiment: Residual activity at human Chk1 at 10 uM in presence of 10 uM ATP relative to control; in short: as §1
[19] = target: Ribosomal protein S6 kinase alpha-5 (Homo sapiens) (UniProt O75582); experiment: Residual activity at human MSK1 at 10 uM in presence of 10 uM ATP relative to control; in short: as §2
[20] = target: BDNF/NT-3 growth factors receptor (Homo sapiens) (UniProt Q16620); experiment: Residual activity at human TrkB at 10 uM in presence of 10 uM ATP relative to control; in short: as §2
[21] = AUC in rat at 10 mg/kg, iv; type: ADME, organism-based; parameters: dose 10 mg/kg, route intravenous; details: plasma
In short: (§3)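 Rats given a single 10 mg/kg dose, intravenously or orally. The compound was given as its potassium salt, prepared with KOH in THF/water, for the in vivo work.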

Rattus norvegicus = species: Rattus norvegicus; experiment: Residual activity at rat AMPK at 10 uM in presence of 10 uM ATP relative to control; in short: as §2
THP-1 = experiment: Inhibition of CSF-1-induced PKB/Akt phosphorylation in THP1 cells; details: Homo sapiens
[22] = target: Mitogen-activated protein kinase 8 (Homo sapiens) (UniProt P45983); experiment: Residual activity at human JNK1alpha1 at 10 uM in presence of 10 uM ATP relative to control; in short: as §2
[23] = target: Protein kinase C eta type (Homo sapiens) (UniProt P24723); experiment: Residual activity at human PKCeta at 10 uM in presence of 10 uM ATP relative to control; in short: as §2
[24] = AUC in rat at 10 mg/kg, po; type: ADME, organism-based; parameters: dose 10 mg/kg, route oral; details: plasma; in short: as §3
[25] = target: Platelet-derived growth factor receptor alpha (Homo sapiens) (UniProt P16234); experiment: Residual activity at human PDGFRalpha at 10 uM in presence of 10 uM ATP relative to control; in short: as §2
[26] = target: Tyrosine-protein kinase ABL1 (Homo sapiens) (UniProt P00519); experiment: Residual activity at human Abl at 10 uM in presence of 10 uM ATP relative to control; in short: as §1
[27] = target: Protein kinase C theta type (Homo sapiens) (UniProt Q04759); experiment: Residual activity at human PKCtheta at 10 uM in presence of 10 uM ATP relative to control; in short: as §2
[28] = target: MAP kinase-activated protein kinase 2 (Homo sapiens) (UniProt P49137); experiment: Residual activity at human MAPKAPK2 at 10 uM in presence of 10 uM ATP relative to control; in short: as §2
MAP kinase-activated protein kinase 2 (Homo sapiens), sequence (P49137 whole entry, looked up): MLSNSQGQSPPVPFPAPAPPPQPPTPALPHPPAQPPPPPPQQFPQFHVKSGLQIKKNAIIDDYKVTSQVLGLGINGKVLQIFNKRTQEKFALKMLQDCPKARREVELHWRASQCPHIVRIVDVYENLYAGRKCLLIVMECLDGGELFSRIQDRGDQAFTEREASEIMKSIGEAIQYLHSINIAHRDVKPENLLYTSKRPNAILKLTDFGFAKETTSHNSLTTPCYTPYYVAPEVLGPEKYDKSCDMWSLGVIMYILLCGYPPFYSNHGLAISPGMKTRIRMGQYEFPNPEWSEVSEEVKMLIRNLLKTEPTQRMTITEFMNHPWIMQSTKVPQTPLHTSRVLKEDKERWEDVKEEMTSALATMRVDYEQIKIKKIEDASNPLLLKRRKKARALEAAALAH

Serine/threonine-protein kinase D1 (Homo sapiens), sequence (Q15139 whole entry): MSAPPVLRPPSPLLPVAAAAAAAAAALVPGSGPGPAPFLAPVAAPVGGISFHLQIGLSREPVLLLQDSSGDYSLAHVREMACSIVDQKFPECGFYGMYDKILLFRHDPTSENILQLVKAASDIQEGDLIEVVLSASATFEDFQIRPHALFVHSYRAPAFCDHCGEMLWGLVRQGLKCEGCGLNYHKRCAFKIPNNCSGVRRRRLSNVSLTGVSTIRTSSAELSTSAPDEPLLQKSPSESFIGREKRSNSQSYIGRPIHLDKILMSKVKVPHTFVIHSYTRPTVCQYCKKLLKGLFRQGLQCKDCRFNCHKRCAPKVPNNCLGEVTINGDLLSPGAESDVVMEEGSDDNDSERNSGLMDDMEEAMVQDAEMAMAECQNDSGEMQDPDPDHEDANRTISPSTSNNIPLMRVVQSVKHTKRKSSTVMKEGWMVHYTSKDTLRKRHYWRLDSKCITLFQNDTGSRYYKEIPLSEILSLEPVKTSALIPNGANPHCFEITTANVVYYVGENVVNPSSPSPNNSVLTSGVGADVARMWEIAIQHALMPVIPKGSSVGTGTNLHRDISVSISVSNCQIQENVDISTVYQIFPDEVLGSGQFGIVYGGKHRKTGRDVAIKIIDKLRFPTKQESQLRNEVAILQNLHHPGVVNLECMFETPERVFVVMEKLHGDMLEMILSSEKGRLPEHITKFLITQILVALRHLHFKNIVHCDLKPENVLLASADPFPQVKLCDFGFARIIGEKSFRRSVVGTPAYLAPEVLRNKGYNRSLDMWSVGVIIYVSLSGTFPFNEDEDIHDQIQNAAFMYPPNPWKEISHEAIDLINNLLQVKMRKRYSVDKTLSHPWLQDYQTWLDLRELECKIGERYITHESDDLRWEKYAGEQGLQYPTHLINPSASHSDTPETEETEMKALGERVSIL
Mitogen-activated protein kinase 10 (Homo sapiens), sequence (P53779 whole entry): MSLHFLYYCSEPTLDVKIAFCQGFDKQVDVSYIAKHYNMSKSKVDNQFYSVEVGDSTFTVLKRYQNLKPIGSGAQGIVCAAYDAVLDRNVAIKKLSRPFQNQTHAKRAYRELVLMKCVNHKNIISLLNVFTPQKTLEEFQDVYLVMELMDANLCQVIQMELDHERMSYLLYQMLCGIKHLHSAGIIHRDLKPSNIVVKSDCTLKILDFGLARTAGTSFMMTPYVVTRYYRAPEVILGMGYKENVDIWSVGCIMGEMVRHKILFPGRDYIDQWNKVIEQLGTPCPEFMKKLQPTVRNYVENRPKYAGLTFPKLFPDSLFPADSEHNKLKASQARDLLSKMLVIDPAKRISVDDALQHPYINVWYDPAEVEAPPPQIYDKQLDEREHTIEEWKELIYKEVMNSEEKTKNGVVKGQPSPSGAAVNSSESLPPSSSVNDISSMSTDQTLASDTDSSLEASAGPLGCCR
Dual specificity mitogen-activated protein kinase kinase 1 (Homo sapiens), sequence (Q02750 whole entry): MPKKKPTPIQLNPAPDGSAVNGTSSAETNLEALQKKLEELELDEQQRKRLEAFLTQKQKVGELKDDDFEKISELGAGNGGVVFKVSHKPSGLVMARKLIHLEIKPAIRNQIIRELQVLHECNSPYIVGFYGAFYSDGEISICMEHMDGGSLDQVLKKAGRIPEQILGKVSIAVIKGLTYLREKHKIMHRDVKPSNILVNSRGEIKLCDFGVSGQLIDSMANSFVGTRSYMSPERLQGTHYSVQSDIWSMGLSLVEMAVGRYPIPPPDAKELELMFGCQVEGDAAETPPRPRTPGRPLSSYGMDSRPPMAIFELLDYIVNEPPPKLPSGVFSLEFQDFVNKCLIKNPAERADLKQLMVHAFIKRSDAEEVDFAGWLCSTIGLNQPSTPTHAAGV
Protein kinase C delta type (Homo sapiens), sequence (Q05655 whole entry, looked up): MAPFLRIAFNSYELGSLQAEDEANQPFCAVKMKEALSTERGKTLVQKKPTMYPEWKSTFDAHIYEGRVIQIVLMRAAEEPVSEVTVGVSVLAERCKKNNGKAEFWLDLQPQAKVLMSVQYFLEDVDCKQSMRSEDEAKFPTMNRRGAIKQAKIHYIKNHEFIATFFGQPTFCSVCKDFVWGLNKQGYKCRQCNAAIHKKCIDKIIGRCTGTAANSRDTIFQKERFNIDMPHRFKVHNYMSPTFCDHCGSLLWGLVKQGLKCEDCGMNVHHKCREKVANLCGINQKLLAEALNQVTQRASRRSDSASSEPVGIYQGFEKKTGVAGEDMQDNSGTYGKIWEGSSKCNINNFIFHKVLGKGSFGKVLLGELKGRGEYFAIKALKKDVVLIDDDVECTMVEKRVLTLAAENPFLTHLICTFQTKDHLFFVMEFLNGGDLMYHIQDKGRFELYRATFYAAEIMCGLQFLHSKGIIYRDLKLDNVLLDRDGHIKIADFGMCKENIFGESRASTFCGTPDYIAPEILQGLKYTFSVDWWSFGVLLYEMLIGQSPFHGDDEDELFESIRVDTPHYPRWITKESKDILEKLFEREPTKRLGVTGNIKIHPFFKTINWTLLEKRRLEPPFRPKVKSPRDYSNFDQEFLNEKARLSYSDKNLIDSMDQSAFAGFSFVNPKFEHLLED
Protein kinase C theta type (Homo sapiens), sequence (Q04759 whole entry, looked up): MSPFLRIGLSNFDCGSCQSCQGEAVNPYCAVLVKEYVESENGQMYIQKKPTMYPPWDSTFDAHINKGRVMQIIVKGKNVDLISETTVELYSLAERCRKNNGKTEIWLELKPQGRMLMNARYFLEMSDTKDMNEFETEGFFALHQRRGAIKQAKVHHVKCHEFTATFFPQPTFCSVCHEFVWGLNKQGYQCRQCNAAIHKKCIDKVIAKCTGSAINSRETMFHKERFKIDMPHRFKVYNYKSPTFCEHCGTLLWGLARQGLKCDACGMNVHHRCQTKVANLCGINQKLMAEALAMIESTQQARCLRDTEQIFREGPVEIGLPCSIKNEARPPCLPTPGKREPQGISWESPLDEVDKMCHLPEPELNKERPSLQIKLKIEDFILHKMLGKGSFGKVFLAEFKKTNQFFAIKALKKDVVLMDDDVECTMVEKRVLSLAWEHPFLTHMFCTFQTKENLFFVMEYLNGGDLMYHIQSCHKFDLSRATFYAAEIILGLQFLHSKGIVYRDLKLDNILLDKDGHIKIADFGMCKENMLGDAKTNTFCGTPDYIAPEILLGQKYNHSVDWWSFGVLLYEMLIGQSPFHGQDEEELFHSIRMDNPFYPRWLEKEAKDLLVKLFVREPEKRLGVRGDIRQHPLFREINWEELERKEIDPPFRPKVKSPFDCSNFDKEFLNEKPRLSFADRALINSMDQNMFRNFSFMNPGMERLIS
BDNF/NT-3 growth factors receptor (Homo sapiens), sequence (Q16620 32-822 limits assumed): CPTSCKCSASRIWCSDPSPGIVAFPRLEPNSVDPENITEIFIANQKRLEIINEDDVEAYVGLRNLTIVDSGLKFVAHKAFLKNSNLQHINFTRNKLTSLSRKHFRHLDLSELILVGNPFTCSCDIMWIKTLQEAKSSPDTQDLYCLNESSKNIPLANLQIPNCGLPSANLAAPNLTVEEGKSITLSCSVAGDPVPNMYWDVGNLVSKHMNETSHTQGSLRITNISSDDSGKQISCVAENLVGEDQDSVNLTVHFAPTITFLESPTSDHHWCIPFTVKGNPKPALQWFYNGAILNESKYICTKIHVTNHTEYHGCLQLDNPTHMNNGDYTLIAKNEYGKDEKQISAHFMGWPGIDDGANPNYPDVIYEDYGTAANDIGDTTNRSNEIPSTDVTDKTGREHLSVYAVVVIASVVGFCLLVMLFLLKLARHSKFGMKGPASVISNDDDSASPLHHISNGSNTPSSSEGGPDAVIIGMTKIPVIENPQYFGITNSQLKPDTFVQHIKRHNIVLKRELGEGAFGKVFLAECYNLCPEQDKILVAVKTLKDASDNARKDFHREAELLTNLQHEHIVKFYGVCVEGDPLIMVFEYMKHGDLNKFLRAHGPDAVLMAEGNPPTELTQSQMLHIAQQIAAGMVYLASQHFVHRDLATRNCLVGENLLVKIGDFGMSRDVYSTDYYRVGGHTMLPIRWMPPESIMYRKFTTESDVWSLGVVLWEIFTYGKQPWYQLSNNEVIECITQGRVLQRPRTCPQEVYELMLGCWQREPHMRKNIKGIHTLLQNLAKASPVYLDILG

Activity [1]: 90% | Activity [2]: 86% | Activity [3]: 90% | Activity [4]: 104% | Activity [5]: 109% | Activity [6]: 70% | Activity [7]: 98% | Activity [8]: 95% | Activity [9]: 121% | Activity [10]: 84% | pKa [11]: 8.4 | Activity [12]: 98% | Activity [13]: 96% | Activity [14]: 2% | Activity [15]: 103% | Activity [16]: 103% | Activity [17]: 73% | Activity [18]: 94% | Activity [19]: 72% | Activity [20]: 98% | AUC [21]: 4400 ng·h/mL | Activity (Rattus norvegicus): 90% | IC50 (THP-1): 4.73 µM | Activity [22]: 97% | Activity [23]: 91% | AUC [24]: 847 ng·h/mL | Activity [25]: 85% | Activity [26]: 92% | Activity [27]: 102% | Activity [28]: 117%
SMILES: O=C1NC(=O)/C(=C/c2ccc(-c3ccc(F)cc3O)o2)S1
Activity (Mus musculus): 35%
